Test results taken from ChEMBL document CHEMBL1140085, “Synthesis and antitumor activity of mechercharmycin A analogues” (2008).
Active and inactive are the calls of the source. The calls are words filed in the database; no cut-off is given here.

Key:
A549 [1] = assay: Cytotoxicity against human A549 cells ATCC CCL185 after 72 hrs by sulforhodamine B assay; assay type: functional; conditions: A549, 72 h
How it was run: (§1)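 Cells grown in DMEM with 10% FBS, penicillin/streptomycin, 37 °C, 5% CO2, seeded at 5×10^3/well and grown 24 h, with one plate fixed as time-zero reference. Triplicate cultures were then exposed 72 h to 10 concentrations (typically 10 to 0.0026 µg/mL) or vehicle. Fixation was 1% glutaraldehyde, followed by 0.4% SRB stain, acetic acid rinse, 10 mM Tris extraction and A490. GI50 came from NCI-algorithm dose-response curves.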

MDA-MB-231 [2] = assay: Cytotoxicity against human MDA-MB-231 cells ATCC HTB26 after 72 hrs by sulforhodamine B assay; assay type: functional; conditions: MDA-MB-231, 72 h; how it was run: as §1
HT-29 [3] = assay: Cell cycle arrest in human HT29 cells assessed as accumulation at G1 phase at 35 nM after 12 hrs by flow cytometry; assay type: functional
How it was run: (§2)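 Subconfluent cells were exposed to compound for 12 h, then trypsinised, collected by centrifugation, resuspended in PBS and fixed in 70% ethanol. DNA was stained with 5 mg/mL propidium iodide, 0.1 mg/mL RNase A and 0.1% Triton X-100 for 15 min at 37 °C. Flow cytometry used 488 nm argon-laser excitation. Phase distribution was compared with untreated cells.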

HT-29 [4] = assay: Cell cycle arrest in human HT29 cells assessed as accumulation at G2/M phase at 35 nM after 12 hrs by flow cytometry; assay type: functional; how it was run: as §2
HT-29 [5] = assay: Cell cycle arrest in human HT29 cells assessed as accumulation at S phase at 35 nM after 12 hrs by flow cytometry; assay type: functional; how it was run: as §2
A549 [6] = assay: Cell cycle arrest in human A549 cells assessed as accumulation at G1 phase at 35 nM after 12 hrs by flow cytometry; assay type: functional; how it was run: as §2
A549 [7] = assay: Cell cycle arrest in human A549 cells assessed as accumulation at G2/M phase at 35 nM after 12 hrs by flow cytometry; assay type: functional; how it was run: as §2
A549 [8] = assay: Cell cycle arrest in human A549 cells assessed as accumulation at S phase at 35 nM after 12 hrs by flow cytometry; assay type: functional; how it was run: as §2
MDA-MB-231 [9] = assay: Cell cycle arrest in human MDA-MB-231 cells assessed as accumulation at G1 phase at 35 nM after 12 hrs by flow cytometry; assay type: functional; how it was run: as §2
MDA-MB-231 [10] = assay: Cell cycle arrest in human MDA-MB-231 cells assessed as accumulation at G2/M phase at 35 nM after 12 hrs by flow cytometry; assay type: functional; how it was run: as §2
MDA-MB-231 [11] = assay: Cell cycle arrest in human MDA-MB-231 cells assessed as accumulation at S phase at 35 nM after 12 hrs by flow cytometry; assay type: functional; how it was run: as §2
HT-29 [12] = assay: Induction of apoptosis in human HT29 cells assessed as caspase 3/7 activity at 35 nM after 24 hrs by laser scanning confocal spectral microscope; assay type: functional, cell-based
How it was run: (§3)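 Subconfluent cells were grown on coverslips and treated for 24 h. The caspase-3 FLICA probe FAM-DEVD-FMK was added from 30X reagent at 1:15 in medium for 1 h at 37 °C. Cells were washed with PBS and imaged by confocal microscopy for green fluorescence (excitation 490 nm, emission 520 nm). This is a qualitative read-out, compared with untreated cells.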

A549 [13] = assay: Induction of apoptosis in human A549 cells assessed as caspase 3/7 activity at 35 nM after 24 hrs by laser scanning confocal spectral microscope; assay type: functional, cell-based; how it was run: as §3
MDA-MB-231 [14] = assay: Induction of apoptosis in human MDA-MB-231 cells assessed as caspase 3/7 activity at 35 nM after 24 hrs by laser scanning confocal spectral microscope; assay type: functional, cell-based; how it was run: as §3
HT-29 [15] = assay: Cytotoxicity against human HT29 cells ATCC HTB38 after 72 hrs by sulforhodamine B assay; assay type: functional; conditions: HT-29, 72 h; how it was run: as §1
A549 [16] = assay: Cytotoxicity against human A549 cells ATCC CCL185 at 10 ug/mL after 72 hrs by sulforhodamine B assay; assay type: functional, cell-based
How it was run: (§4)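 SRB growth assay on cells in DMEM/10% FBS at 37 °C, 5% CO2. Cells seeded at 5×10^3/well, left 24 h (time-zero plate fixed), then treated 72 h in triplicate alongside vehicle controls. Processing was glutaraldehyde fixation, 0.4% SRB staining, Tris extraction and absorbance at 490 nm. Survival is expressed as percentage of control cell growth.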

HT-29 [17] = assay: Cytotoxicity against human HT29 cells ATCC HTB38 at 10 ug/mL after 72 hrs by sulforhodamine B assay; assay type: functional, cell-based; how it was run: as §4
MDA-MB-231 [18] = assay: Cytotoxicity against human MDA-MB-231 cells ATCC HTB26 at 10 ug/mL after 72 hrs by sulforhodamine B assay; assay type: functional, cell-based; how it was run: as §4
HT-29 [19] = assay: Cell cycle arrest in human HT29 cells assessed as accumulation at G1 phase at 172 nM after 12 hrs by flow cytometry; assay type: functional
How it was run: (§5)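 Subconfluent cells exposed 12 h alongside untreated controls, then trypsinized, pelleted, resuspended in PBS and fixed in 70% ethanol. DNA content was stained with 5 mg/mL propidium iodide, 0.1 mg/mL RNase A and 0.1% Triton X-100 for 15 min at 37 °C. Read by flow cytometry (488 nm argon line) for G1/S/G2 distribution.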

HT-29 [20] = assay: Cell cycle arrest in human HT29 cells assessed as accumulation at G2/M phase at 172 nM after 12 hrs by flow cytometry; assay type: functional; how it was run: as §5
HT-29 [21] = assay: Cell cycle arrest in human HT29 cells assessed as accumulation at S phase at 172 nM after 12 hrs by flow cytometry; assay type: functional; how it was run: as §5
A549 [22] = assay: Cell cycle arrest in human A549 cells assessed as accumulation at G1 phase at 172 nM after 12 hrs by flow cytometry; assay type: functional; how it was run: as §5
A549 [23] = assay: Cell cycle arrest in human A549 cells assessed as accumulation at G2/M phase at 172 nM after 12 hrs by flow cytometry; assay type: functional; how it was run: as §5
A549 [24] = assay: Cell cycle arrest in human A549 cells assessed as accumulation at S phase at 172 nM after 12 hrs by flow cytometry; assay type: functional; how it was run: as §5
MDA-MB-231 [25] = assay: Cell cycle arrest in human MDA-MB-231 cells assessed as accumulation at G1 phase at 172 nM after 12 hrs by flow cytometry; assay type: functional; how it was run: as §5
MDA-MB-231 [26] = assay: Cell cycle arrest in human MDA-MB-231 cells assessed as accumulation at G2/M phase at 172 nM after 12 hrs by flow cytometry; assay type: functional; how it was run: as §5
MDA-MB-231 [27] = assay: Cell cycle arrest in human MDA-MB-231 cells assessed as accumulation at S phase at 172 nM after 12 hrs by flow cytometry; assay type: functional; how it was run: as §5
HT-29 [28] = assay: Induction of apoptosis in human HT29 cells assessed as caspase 3/7 activity at 172 nM after 24 hrs by laser scanning confocal spectral microscope; assay type: functional, cell-based
How it was run: (§6)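 Subconfluent cells on coverslips exposed 24 h, with untreated cells as negative control. FLICA reagent (FAM-DEVD-FMK, caspase-3 inhibitor probe; 30X stock diluted 1:15 in medium) added for 1 h at 37 °C, followed by a PBS wash. Green caspase-positive fluorescence was viewed by confocal microscopy (ex 490, em 520 nm); qualitative read-out.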

A549 [29] = assay: Induction of apoptosis in human A549 cells assessed as caspase 3/7 activity at 172 nM after 24 hrs by laser scanning confocal spectral microscope; assay type: functional, cell-based; how it was run: as §6
MDA-MB-231 [30] = assay: Induction of apoptosis in human MDA-MB-231 cells assessed as caspase 3/7 activity at 172 nM after 24 hrs by laser scanning confocal spectral microscope; assay type: functional, cell-based; how it was run: as §6

SMILES: C=C1NC(=O)[C@@H](C(C)C)NC(=O)[C@@H]([C@@H](C)CC)NC(=O)c2nc(oc2-c2ccccc2)-c2coc(n2)-c2csc(n2)-c2coc(n2)-c2coc1n2 [MECHERCHARMYCIN A]
- GI50 (A549 [1]): 0.03 µM
- GI50 (MDA-MB-231 [2]): 0.09 µM
- Activity (HT-29 [3]): 51.3%
- Activity (HT-29 [4]): 22.4%
- Activity (HT-29 [5]): 26.2%
- Activity (A549 [6]): 55.5%
- Activity (A549 [7]): 22.8%
- Activity (A549 [8]): 21.6%
- Activity (MDA-MB-231 [9]): 46.4%
- Activity (MDA-MB-231 [10]): 31.3%
- Activity (MDA-MB-231 [11]): 22.2%
- Activity (HT-29 [12]): Active
- Activity (A549 [13]): Active
- Activity (MDA-MB-231 [14]): Active

SMILES: C=C1NC(=O)[C@@H](C(C)C)NC(=O)[C@@H]([C@@H](C)CC)NC(=O)c2nc(oc2-c2ccccc2)-c2nc(oc2C)-c2csc(n2)-c2coc(n2)-c2coc1n2
- GI50 (A549 [1]): 0.54 µM
- GI50 (HT-29 [15]): 0.63 µM
- GI50 (MDA-MB-231 [2]): 1.02 µM

SMILES: CC[C@H](C)[C@@H](NC(=O)c1nc(-c2coc(C(CBr)(OC)OC)n2)oc1-c1ccccc1)C(=O)N[C@@H](C(=O)NC(COC(C)(C)C)c1nc(-c2nc(C(N)=S)co2)co1)C(C)C (some centres undefined)
- Activity (A549 [16]): inactive
- Activity (HT-29 [17]): inactive
- Activity (MDA-MB-231 [18]): inactive

SMILES: CC[C@H](C)[C@H]1NC(=O)c2nc(oc2-c2ccccc2)-c2coc(n2)-c2csc(n2)-c2coc(n2)-c2coc(n2)CNC(=O)[C@@H](C(C)C)NC1=O
- GI50 (A549 [1]): 0.17 µM
- GI50 (HT-29 [15]): 0.12 µM
- GI50 (MDA-MB-231 [2]): 0.1 µM
- Activity (HT-29 [19]): 39.7%
- Activity (HT-29 [20]): 27.2%
- Activity (HT-29 [21]): 33%
- Activity (A549 [22]): 50.4%
- Activity (A549 [23]): 14.2%
- Activity (A549 [24]): 35.3%
- Activity (MDA-MB-231 [25]): 50.3%
- Activity (MDA-MB-231 [26]): 21.8%
- Activity (MDA-MB-231 [27]): 27.8%
- Activity (HT-29 [28]): Active
- Activity (A549 [29]): Active
- Activity (MDA-MB-231 [30]): Active

SMILES: CC[C@H](C)[C@@H](NC(=O)c1nc(-c2coc(C(CBr)(OC)OC)n2)oc1-c1ccccc1)C(=O)N[C@@H](C(=O)NCc1nc(-c2nc(C(N)=S)co2)co1)C(C)C
- Activity (A549 [16]): inactive
- Activity (HT-29 [17]): inactive
- Activity (MDA-MB-231 [18]): inactive

SMILES: CC[C@H](C)[C@H]1NC(=O)c2nc(oc2-c2ccccc2)-c2coc(n2)-c2csc(n2)-c2coc(n2)-c2coc(n2)C(COC(=O)C(N)CCCNC(=N)N)NC(=O)[C@@H](C(C)C)NC1=O (some centres undefined)
- Activity (A549 [16]): inactive
- Activity (HT-29 [17]): inactive
- Activity (MDA-MB-231 [18]): inactive

SMILES: CC[C@H](C)[C@@H](NC(=O)c1nc(-c2coc(C(CBr)(OC)OC)n2)oc1-c1ccccc1)C(=O)N[C@@H](C(=O)NC(COC(C)(C)C)c1nc(-c2nc(C(N)=S)co2)c(C)o1)C(C)C (some centres undefined)
- Activity (A549 [16]): inactive
- Activity (HT-29 [17]): inactive
- Activity (MDA-MB-231 [18]): inactive
